Data from ChEMBL document CHEMBL1155235 (Eur J Med Chem, 2009).
Activity calls are given as the source filed them. No cut-off for these calls is given here.

What was measured:
[1] = target: Cannabinoid receptor 1 (Mus musculus) (UniProt P47746); experiment: Agonist activity at CB1 receptor in CD1 mouse vas deferens assessed as inhibition of electrically-evoked contraction at 0.01 to 1 nM after 15 mins; assay type: functional, tissue-based
In short: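 Vasa deferentia from male CD-1 mice (25–30 g) cycled through 5 min stimulation (15 pulses per min, 70 V, 15 Hz, 2 ms) and 10 min rest, with isometric force recorded. Doses were added stepwise at 15 min intervals, and Krebs was replaced before each dose. Inhibition was read 15 min after each dose against the last pre-agonist contraction (100%). One curve was built per tissue.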

Cannabinoid receptor 1 [2] = target: T1, Cannabinoid receptor 1 (Rattus norvegicus, UniProt P20272); experiment: Displacement of [3H]SR141716A from CB1 receptor in rat cerebellar membrane after 90 mins by scintillation counting; assay type: cell membranes, Cerebellum
T1 sequence (P20272 whole entry): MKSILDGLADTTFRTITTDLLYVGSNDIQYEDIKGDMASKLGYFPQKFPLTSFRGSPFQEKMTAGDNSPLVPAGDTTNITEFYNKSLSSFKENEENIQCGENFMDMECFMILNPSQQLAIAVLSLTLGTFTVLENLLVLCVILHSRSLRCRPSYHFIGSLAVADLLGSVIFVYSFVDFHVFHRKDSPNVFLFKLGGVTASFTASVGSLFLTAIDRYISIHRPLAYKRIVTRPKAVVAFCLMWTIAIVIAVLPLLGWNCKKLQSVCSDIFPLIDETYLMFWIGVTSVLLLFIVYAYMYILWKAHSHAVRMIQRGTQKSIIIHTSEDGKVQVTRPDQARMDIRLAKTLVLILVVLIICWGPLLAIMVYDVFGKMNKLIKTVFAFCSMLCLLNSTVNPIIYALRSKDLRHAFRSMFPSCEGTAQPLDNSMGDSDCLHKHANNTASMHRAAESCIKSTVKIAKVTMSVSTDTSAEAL
In short: (§1)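 Compounds were dissolved in DMSO, then diluted in 20 mM HEPES pH 7.4 with 1 mM MgCl2 and 0.5% fatty-acid-free BSA. Incubation was 30 °C for 90 min, stopped with ice-cold buffer and filtered on GF/C. Ki was derived by Cheng–Prusoff using fixed, independently measured Kd.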

[3] = target: T2, Fatty-acid amide hydrolase 1 (Rattus norvegicus) (UniProt P97612); experiment: Inhibition of FAAH in rat brain homogenates assessed as membrane bound [3H]anandamide level at 1 uM relative to control; assay type: tissue-based; design: scale not given: the % may be the effect or the level left
T2 sequence (whole entry): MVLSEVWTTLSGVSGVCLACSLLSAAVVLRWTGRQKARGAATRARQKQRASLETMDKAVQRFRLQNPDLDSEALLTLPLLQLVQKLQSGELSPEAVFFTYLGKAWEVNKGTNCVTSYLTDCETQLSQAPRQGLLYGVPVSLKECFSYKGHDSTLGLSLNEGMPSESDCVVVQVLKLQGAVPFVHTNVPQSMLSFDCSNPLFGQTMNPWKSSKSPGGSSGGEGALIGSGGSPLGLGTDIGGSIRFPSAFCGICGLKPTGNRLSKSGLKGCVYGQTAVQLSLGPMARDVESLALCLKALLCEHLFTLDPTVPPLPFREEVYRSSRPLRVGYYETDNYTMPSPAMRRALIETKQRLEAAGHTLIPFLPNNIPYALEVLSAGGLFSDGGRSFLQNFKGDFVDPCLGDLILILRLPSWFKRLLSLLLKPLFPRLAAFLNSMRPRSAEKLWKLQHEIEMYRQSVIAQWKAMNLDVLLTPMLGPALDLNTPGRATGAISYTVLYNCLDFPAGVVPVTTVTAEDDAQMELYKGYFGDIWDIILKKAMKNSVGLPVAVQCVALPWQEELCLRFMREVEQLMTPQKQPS
In short: (§2)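 Brain membrane FAAH. Tissue was homogenized in 50 mM Tris pH 8 with 0.32 M sucrose, spun at 1000g for 5 min, and the supernatant spun at 45,000g for 30 min. The pellet was solubilized in Tris at 0–4 °C, protein measured by Bradford, and samples stored at −70 °C. Substrate was arachidonyl-[1-3H]-ethanolamide, and [3H]ethanolamine was counted in the aqueous phase after chloroform extraction. Conditions were linear in time and protein; activity is given as % of control at 10^-6 and 10^-7 M.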

[4] = target: T2, Fatty-acid amide hydrolase 1 (Rattus norvegicus); experiment: Inhibition of FAAH in rat brain homogenates assessed as membrane bound [3H]anandamide level at 0.1 uM relative to control; assay type: tissue-based; design: scale not given: the % may be the effect or the level left; in short: as §2
Cannabinoid receptor 1 [5] = target: T1, Cannabinoid receptor 1; experiment: Displacement of [3H]WIN-55212-2 from CB1 receptor in rat cerebellar membrane after 90 mins by scintillation counting; assay type: cell membranes, Cerebellum
In short: as §1, with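 “Cerebellar membranes incubated in triplicate with radioligand ([3H]SR141716A 0.4 nM; [3H]WIN-55212-2 1 nM) and compound at 10^-5 to 10^-12 M final. Compounds” for “Compounds”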

[6] = target: T3, Cannabinoid receptor 2 (Rattus norvegicus) (UniProt Q9QZN9); experiment: Displacement of [3H]WIN-55212-2 from CB2 receptor in rat cerebellar membrane at 10 uM after 90 mins by scintillation counting; assay type: cell membranes; conditions: Cerebellum
T3 sequence (whole entry): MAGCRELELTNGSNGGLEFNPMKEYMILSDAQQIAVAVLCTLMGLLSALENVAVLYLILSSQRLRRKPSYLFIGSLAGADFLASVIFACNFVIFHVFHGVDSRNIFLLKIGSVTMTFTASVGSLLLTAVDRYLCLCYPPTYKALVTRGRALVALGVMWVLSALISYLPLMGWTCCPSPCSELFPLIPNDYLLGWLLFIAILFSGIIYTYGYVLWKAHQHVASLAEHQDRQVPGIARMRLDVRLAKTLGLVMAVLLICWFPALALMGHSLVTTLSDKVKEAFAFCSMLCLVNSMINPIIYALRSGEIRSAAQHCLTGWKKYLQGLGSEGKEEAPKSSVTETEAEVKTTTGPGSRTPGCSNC

[7] = target: T3, Cannabinoid receptor 2 (Rattus norvegicus); experiment: Displacement of [3H]WIN-55212-2 from CB2 receptor in rat cerebellar membrane at 0.001 nM after 90 mins by scintillation counting; assay type: cell membranes; conditions: Cerebellum

Sequence of Cannabinoid receptor 1 (Mus musculus) (P47746 whole entry): as the sequence (P20272 whole entry) above, with E95D counted along it

Row | SMILES | inhibition [1] | Ki (Cannabinoid receptor 1 [2]) [µM] | Activity [3] [%] | Activity [4] [%] | Ki (Cannabinoid receptor 1 [5]) [µM] | Activity [6] | Activity [7]
1 | CC(NS(N)(=O)=O)C12CC3CC(CC(C3)C1)C2 (configuration not stated) | inactive |  |  |  |  |  | 
2 | CCCCCCCC/C=C\CCCCCCCCNS(N)(=O)=O | inactive | 1.89 | 102 | 100 |  |  | 
3 | CCCCCCCCCCCCCCCCNS(N)(=O)=O |  |  | 103 | 114 |  |  | 
4 | CCCNS(=O)(=O)NC1C2CC3CC(C2)CC1C3 (configuration not stated) | inactive | 6.67 |  |  | > 10 | inactive | inactive
5 | CCCCC/C=C\C/C=C\C/C=C\C/C=C\CCCCNS(N)(=O)=O | inactive | 4.01 |  |  |  |  | 
6 | CCCNS(=O)(=O)NC12CC3CC(CC(C3)C1)C2 | inactive | 8.58 | 92.6 | 90.4 | 4.23 | inactive | inactive
7 | CCCCCCCCCCCCCCNS(N)(=O)=O |  |  | 109 | 109 |  |  | 
8 | CCCNS(=O)(=O)NC(C)C12CC3CC(CC(C3)C1)C2 (configuration not stated) | inactive | > 10 |  |  | > 100 | inactive | inactive
9 | NS(=O)(=O)NC1C2CC3CC(C2)CC1C3 (configuration not stated) | inactive |  |  |  |  |  | 
10 | CCCCC/C=C\C/C=C\CCCCCCCCNS(=O)(=O)NCCC | inactive | 7.19 |  |  |  |  | 
11 | CCCCCCCCCCCCCCCCCCNS(N)(=O)=O | inactive | > 10 | 99.4 | 106 |  |  | 
12 | CCCCCCCCCCCCCCCCCCNS(=O)(=O)NCCC | inactive | 9.1 | 110 | 109 | > 10 | inactive | inactive
13 | CCCCCCCCCCCCNS(N)(=O)=O |  |  | 99.3 | 108 |  |  | 
14 | CCCCC/C=C\C/C=C\C/C=C\C/C=C\CCCCNS(=O)(=O)NCCC | inactive | 2.34 |  |  |  |  | 
15 | CCCCC/C=C\C/C=C\CCCCCCCCNS(N)(=O)=O | inactive | 6.41 |  |  |  |  | 
16 | CCCCCCCC/C=C\CCCCCCCCNS(=O)(=O)NCCC | inactive | > 10 | 96.5 | 101 |  |  | 
